From ChEMBL document CHEMBL1144865, “N-aminoimidazole derivatives inhibiting retroviral replication via a yet unidentified mode of action” (J Med Chem, 2003)

Columns and labels:
[1] = system: Human immunodeficiency virus 2; experiment: Concentration required to inhibit the viral (HIV-2 ROD) cytopathic effect by 50% in MT-4 cells.; format: functional, organism-based, MT4
Outline: (§1)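 Virus-infected MT-4 cells cultured with serial compound dilutions; viability measured 5 days after infection by MTT tetrazolium colorimetric read-out. The value is the concentration protecting 50% of cells from viral cytopathic effect. Averages ± SD from at least two independent experiments. HIV-2 and SIV stocks came from infected MT-4 culture supernatants.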

[2] = system: MT4; experiment: Concentration that reduced the MT-4 cell viability by 50%.; format: functional, Homo sapiens
Outline: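 Mock-infected MT-4 cells, run in parallel with the antiviral assay, were exposed to compound. Viability on day 5 was read by MTT colorimetry. The value is the concentration lowering viability by 50%. Averages ± SD from at least two independent experiments.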

[3] = system: Human immunodeficiency virus 1; experiment: Concentration required to inhibit the viral (HIV-1 IIIB strain) cytopathic effect by 50% in MT-4 cells.; format: functional, organism-based; details: Human immunodeficiency virus 1, MT4; outline: as §1
[4] = system: Human immunodeficiency virus 1; experiment: Concentration required to inhibit the viral (HIV-1 NL4.3 strain) cytopathic effect by 50% in MT-4 cells.; format: functional, organism-based; details: Human immunodeficiency virus 1, MT4; outline: as §1
[5] = system: Simian immunodeficiency virus; experiment: Concentration required to inhibit the viral (SIV mac251) cytopathic effect by 50% in MT-4 cells.; format: functional, organism-based, MT4; outline: as §1
[6] = Human immunodeficiency virus 2, MT4
[7] = Simian immunodeficiency virus, mac251, MT4

`Cc1cccc(Nn2cnc(C)c2C)c1` gave an IC50 [1, 6] greater than 312 µM, a CC50 ([2]; Homo sapiens, MT4) of 312 µM and an IC50 [3] greater than 312 µM. The IC50 [4] was greater than 312 µM and the IC50 [5, 7] was greater than 312 µM.

In the case of `CC1N=C(S)N(Nc2cccc(Cl)c2)C1c1cccc(C(=O)O)c1` (configuration not stated), the IC50 [1, 6] is reported as greater than 120 µM, the CC50 ([2]; Homo sapiens, MT4) is reported as 120 µM and the IC50 [3] is reported as greater than 120 µM. It also gave an IC50 [4] greater than 120 µM and an IC50 [5, 7] greater than 120 µM.

With `Cc1nc(S)n(Nc2ccc(F)cc2)c1-c1ccccc1` the IC50 [1, 6] was greater than 220 µM, the CC50 ([2]; Homo sapiens, MT4) was 220 µM and the IC50 [3] was greater than 220 µM. The IC50 [4] was greater than 220 µM and the IC50 [5, 7] was greater than 220 µM.

For `CC1N=C(S)N(Nc2cccc(Cl)c2)C1C(=O)O` (configuration not stated), the IC50 [1, 6] was greater than 266 µM, the CC50 ([2]; Homo sapiens, MT4) was 266 µM and the IC50 [3] was greater than 266 µM. The IC50 [4] was greater than 266 µM and the IC50 [5, 7] was greater than 266 µM.

With `CC1N=C(S)N(Nc2cc(Cl)ccc2Cl)C1c1ccccc1` (configuration not stated) the IC50 [1, 6] was greater than 147 µM, the CC50 ([2]; Homo sapiens, MT4) was 147 µM and the IC50 [3] was greater than 147 µM. It also gave an IC50 [4] greater than 147 µM and an IC50 [5, 7] greater than 147 µM.

`Cc1c(-c2ccccc2)nc(S)n1Nc1cccc(Cl)c1` gave an IC50 [1, 6] greater than 50 µM, a CC50 ([2]; Homo sapiens, MT4) of 50 µM and an IC50 [3] greater than 50 µM. For the same compound, the IC50 [4] was greater than 50 µM and the IC50 [5, 7] was greater than 50 µM.

With `Cc1nc(S)n(Nc2ccc(Cl)cc2)c1-c1ccccc1` the IC50 [1, 6] was greater than 134 µM, the CC50 ([2]; Homo sapiens, MT4) was 134 µM and the IC50 [3] was greater than 134 µM. For the same compound, the IC50 [4] was greater than 134 µM and the IC50 [5, 7] was greater than 134 µM.

`Cc1ncn(Nc2ccccc2)c1-c1ccccc1` gave an IC50 [1, 6] greater than 52.2 µM, a CC50 ([2]; Homo sapiens, MT4) of 52.2 µM and an IC50 [5, 7] greater than 52.2 µM.

Work on `COC(=O)c1c(C)ncn1Nc1cccc(Cl)c1` yielded an IC50 [1, 6] greater than 107 µM, a CC50 ([2]; Homo sapiens, MT4) of 107 µM and an IC50 [3] greater than 107 µM. It also gave an IC50 [4] greater than 107 µM and an IC50 [5, 7] greater than 107 µM.

Compound `Cc1cccc(NN2C(S)=NC(C)C2c2cccc(C#N)c2)c1` (configuration not stated) has an IC50 [1, 6] greater than 45.6 µM, a CC50 ([2]; Homo sapiens, MT4) of 45.6 µM and an IC50 [3] greater than 45.6 µM. It also gave an IC50 [4] greater than 45.6 µM and an IC50 [5, 7] greater than 45.6 µM.

`CCc1ccc(NN2C(S)=NC(C)C2c2ccccc2)cc1` (configuration not stated) gave an IC50 [1, 6] greater than 34.5 µM, a CC50 ([2]; Homo sapiens, MT4) of 34.5 µM and an IC50 [3] greater than 34.5 µM. For the same compound, the IC50 [4] was greater than 34.5 µM and the IC50 [5, 7] was greater than 34.5 µM.

`Cc1cccc(Nn2cnc(C)c2-c2cccc(C#N)c2)c1` gave an IC50 [1, 6] greater than 44.7 µM, a CC50 ([2]; Homo sapiens, MT4) of 44.7 µM and an IC50 [3] greater than 44.7 µM. The IC50 [4] was greater than 44.7 µM and the IC50 [5, 7] was greater than 44.7 µM.

With `Cc1cccc(NN2C(S)=NC(C)C2C)c1` (configuration not stated) the IC50 [1, 6] was greater than 360 µM, the CC50 ([2]; Homo sapiens, MT4) was 360 µM and the IC50 [3] was greater than 360 µM. The IC50 [4] was greater than 360 µM and the IC50 [5, 7] was greater than 360 µM.

In the case of `Cc1ncn(Nc2cccc(Cl)c2)c1C`, the IC50 ([1]; mt4) is reported as greater than 214 µM, the CC50 [2] is reported as 214 µM and the IC50 ([5]; mt4) is reported as greater than 214 µM.

`CC1N=C(S)N(Nc2ccccc2)C1C` (configuration not stated) showed an IC50 [1, 6] greater than 181 µM, a CC50 ([2]; Homo sapiens, MT4) of 181 µM and an IC50 [3] greater than 181 µM. The IC50 [4] was greater than 181 µM and the IC50 [5, 7] was greater than 181 µM.

`Cc1ncn(Nc2ccccc2)c1C` was tested, and the IC50 [1, 6] was greater than 351 µM, the CC50 ([2]; Homo sapiens, MT4) was 351 µM and the IC50 [3] was greater than 351 µM. The IC50 [4] was greater than 351 µM and the IC50 [5, 7] was greater than 351 µM.

`Cc1cccc(NN2C(S)=NC(C)C2c2cccc(C(=O)O)c2)c1` (configuration not stated) was tested, and the IC50 [1, 6] was greater than 187 µM, the CC50 ([2]; Homo sapiens, MT4) was 187 µM and the IC50 [3] was greater than 187 µM. For the same compound, the IC50 [4] was greater than 187 µM and the IC50 [5, 7] was greater than 187 µM.

`CC1N=C(S)N(Nc2ccccc2)C1c1ccccc1` (configuration not stated) was tested, and the IC50 [1, 6] was greater than 191 µM, the CC50 ([2]; Homo sapiens, MT4) was 191 µM and the IC50 [3] was greater than 191 µM. For the same compound, the IC50 [4] was greater than 191 µM and the IC50 [5, 7] was greater than 191 µM.

For `COC(=O)C1N=C(S)N(Nc2cccc(Cl)c2)C1C` (configuration not stated), the IC50 [1, 6] was greater than 48.8 µM, the CC50 ([2]; Homo sapiens, MT4) was 48.8 µM and the IC50 [3] was greater than 48.8 µM. It also gave an IC50 [4] greater than 48.8 µM and an IC50 [5, 7] greater than 48.8 µM.

`Cc1nc(SCc2ccccc2)n(Nc2cccc(Cl)c2)c1-c1ccccc1` showed an IC50 [1, 6] greater than 39.7 µM, a CC50 ([2]; Homo sapiens, MT4) of 39.7 µM and an IC50 [3] greater than 39.7 µM. For the same compound, the IC50 [4] was greater than 39.7 µM and the IC50 [5, 7] was greater than 39.7 µM.

`Cc1nc(S)n(Nc2cccc(Cl)c2)c1-c1ccc(Br)cc1` showed an IC50 [1, 6] greater than 33.2 µM, a CC50 ([2]; Homo sapiens, MT4) of 33.2 µM and an IC50 [3] greater than 33.2 µM. The IC50 [4] was greater than 33.2 µM and the IC50 [5, 7] was greater than 33.2 µM.

`CSc1ccc(NN2C(S)=NC(C)C2c2ccccc2)cc1` (configuration not stated) was tested, and the IC50 [1, 6] was greater than 53 µM, the CC50 ([2]; Homo sapiens, MT4) was 53 µM and the IC50 [3] was greater than 53 µM. It also gave an IC50 [4] greater than 53 µM and an IC50 [5, 7] greater than 53 µM.

`Clc1cccc(Nn2cnc3c2CCCC3)c1` showed an IC50 ([1]; mt4) greater than 67.3 µM, a CC50 [2] of 67.3 µM and an IC50 ([5]; mt4) greater than 67.3 µM.

In the case of `Cc1cc(C)cc(Nn2cnc(C)c2-c2ccccc2)c1`, the IC50 [1, 6] is reported as greater than 20.4 µM, the CC50 ([2]; Homo sapiens, MT4) is reported as 20.4 µM and the IC50 [5, 7] is reported as greater than 20.4 µM.
